ChEMBL document CHEMBL1150073, “Cytotoxic cyclolignans from Koelreuteria henryi” (J Nat Prod, 1994)
pIC50: −log10 of the molar value. In brackets after ≈: the same amount, converted by molar mass. Values belong to the molecule of their own block, whether it stands above or below them.

Assays:
SK-OV-3 = experiment: Cytotoxicity against human SKOV3 cells by MTT assay; type: functional; conditions: for EC50: Homo sapiens, SK-OV-3, read-out: ED50 (the source's name)
Method in brief: (§1)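 Human solid tumour lines tested at the Purdue Cancer Center cell culture laboratory using a standard MTT viability method, with adriamycin run as the control substance.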

A498 = experiment: Cytotoxicity against human A498 cells by MTT assay; type: functional; conditions: for EC50: Homo sapiens, A498, read-out: ED50 (the source's name); method in brief: as §1
A-431 = experiment: Cytotoxicity against human A431 cells by MTT assay; type: functional; conditions: for EC50: Homo sapiens, A-431, read-out: ED50 (the source's name); method in brief: as §1
A549 = experiment: Cytotoxicity against human A549 cells by MTT assay; type: functional; conditions: for EC50: Homo sapiens, A549, read-out: ED50 (the source's name); method in brief: as §1
HT-29 = experiment: Cytotoxicity against human HT-29 cells by MTT assay; type: functional; conditions: for EC50: Homo sapiens, HT-29, read-out: ED50 (the source's name); method in brief: as §1
MCF7 = experiment: Cytotoxicity against human MCF7 cells by MTT assay; type: functional; conditions: for EC50: Homo sapiens, MCF7, read-out: ED50 (the source's name); method in brief: as §1
PC-3 = experiment: Cytotoxicity against human PC3 cells by MTT assay; type: functional; conditions: for EC50: Homo sapiens, PC-3, read-out: ED50 (the source's name); method in brief: as §1
SK-MEL-5 = experiment: Cytotoxicity against human SK-MEL-5 cells by MTT assay; type: functional; conditions: for EC50: Homo sapiens, SK-MEL-5, read-out: ED50 (the source's name); method in brief: as §1
[1] = Inhibition of bovine brain tubulin polymerization by turbidity assay; design: species or system Bos taurus
Method in brief: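 Microtubule protein isolated from bovine brain, 1 mg/ml, with 1 mM GTP and graded inhibitor concentrations. Turbidity increase read at 340 nm over 30 min at 37°. Positive control contained MTP plus GTP; negative control contained MTP only.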

[2] = Inhibition of bovine brain tubulin polymerization by sedimentation assay; design: species or system Bos taurus
Method in brief: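 Microtubule protein from bovine brain (1 mg/ml) with 1 mM GTP and varying inhibitor levels, incubated 30 min at 37°. Microtubules pelleted at 100,000 g for 5 min. Supernatant protein measured by BCA. Sedimented protein calculated relative to the positive control (MTP+GTP) and negative control (MTP alone).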

pIC50 [1]: 5.30 | pIC50 [2]: 4.70
Structure (SMILES): COc1cc(-c2c3c(cc4cc5c(cc24)OCO5)COC3=O)cc2c1OCO2
EC50 (SK-OV-3): 0.0067 mg/L (≈ 0.0177 µM) | EC50 (A498): 0.078 mg/L (≈ 0.206 µM) | EC50 (A-431): 0.18 mg/L (≈ 0.476 µM) | EC50 (A549): 0.049 mg/L (≈ 0.13 µM) | EC50 (HT-29): 0.29 mg/L (≈ 0.767 µM) | EC50 (MCF7): 9.7 mg/L (≈ 25.6 µM) | EC50 (PC-3): 0.15 mg/L (≈ 0.396 µM) | EC50 (SK-MEL-5): 0.0035 mg/L (≈ 0.00925 µM)

pIC50 [1]: 4.40 | pIC50 [2]: 4.35
Structure (SMILES): COc1cc([C@@H]2c3cc4c(cc3C[C@H]3COC(=O)[C@H]32)OCO4)cc2c1OCO2
EC50 (SK-OV-3): 0.832 mg/L (≈ 2.18 µM) | EC50 (A498): 0.76 mg/L (≈ 1.99 µM) | EC50 (A-431): 0.96 mg/L (≈ 2.51 µM) | EC50 (A549): 0.46 mg/L (≈ 1.2 µM) | EC50 (HT-29): 0.1 mg/L (≈ 0.262 µM) | EC50 (MCF7): 4.1 mg/L (≈ 10.7 µM) | EC50 (PC-3): 3.1 mg/L (≈ 8.11 µM) | EC50 (SK-MEL-5): 0.77 mg/L (≈ 2.01 µM)

pIC50 [1]: 6.10 | pIC50 [2]: 6.00
Structure (SMILES): COc1cc([C@@H]2c3cc4c(cc3C[C@H]3COC(=O)[C@@H]32)OCO4)cc2c1OCO2 [AUSTROBAILIGNAN 1]
ED50 (SK-OV-3): 2.7 ×10⁻⁶ ug/ml | ED50 (A498): 3.2 ×10⁻⁶ ug/ml | ED50 (A-431): 3.6 ×10⁻⁶ ug/ml | ED50 (A549): 3.9 ×10⁻⁶ ug/ml | ED50 (HT-29): 3.7 ×10⁻⁶ ug/ml | ED50 (MCF7): 5.2 ×10⁻⁵ ug/ml | ED50 (PC-3): 3.3 ×10⁻⁶ ug/ml | ED50 (SK-MEL-5): 3 ×10⁻⁷ ug/ml

Structure (SMILES): COc1cccc2c1C(=O)c1c(O)c3c(c(O)c1C2=O)C[C@@](O)(C(=O)CO)C[C@@H]3O[C@H]1C[C@H](N)[C@H](O)[C@H](C)O1 [DOXORUBICIN]
EC50 (SK-OV-3): 0.0025 mg/L (≈ 0.0046 µM) | EC50 (A498): 0.0032 mg/L (≈ 0.00589 µM) | EC50 (A-431): 0.012 mg/L (≈ 0.0221 µM) | ED50 (A549): 3.1 ×10⁻⁴ ug/ml | ED50 (HT-29): 5.6 ×10⁻⁴ ug/ml | EC50 (MCF7): 0.02 mg/L (≈ 0.0368 µM) | EC50 (PC-3): 0.01 mg/L (≈ 0.0184 µM) | ED50 (SK-MEL-5): 2.8 ×10⁻⁴ ug/ml

Structure (SMILES): COc1cc([C@@H]2c3cc4c(cc3[C@H](O)[C@H]3COC(=O)[C@H]23)OCO4)cc(OC)c1OC [PODOFILOX]
ED50 (SK-OV-3): 4.2 ×10⁻⁵ ug/ml | ED50 (A498): 3.4 ×10⁻⁷ ug/ml | ED50 (A-431): 1.1 ×10⁻⁶ ug/ml | ED50 (A549): 7.7 ×10⁻⁸ ug/ml | ED50 (HT-29): 4.7 ×10⁻⁸ ug/ml | ED50 (MCF7): 1.1 ×10⁻⁶ ug/ml | ED50 (PC-3): 1.2 ×10⁻⁷ ug/ml | ED50 (SK-MEL-5): 4.1 ×10⁻⁸ ug/ml | pIC50 [1]: 6.22 | pIC50 [2]: 6.00
